The record followed here is ChEMBL document CHEMBL4028836, “Optimization of M4 positive allosteric modulators (PAMs): The discovery of VU0476406, a non-human primate in vivo tool compound for translational pharmacology” (Bioorg Med Chem Lett, 2017).

Data set [1] is described as follows: Aqueous solubility of the compound at pH 7.4. It counts as physicochemical. The note with it: buffer.
A further data set deals with Rattus norvegicus. The data set is described as follows: Elimination half-life in Sprague-Dawley rat at 0.1 to 1 mg/kg, iv. It counts as ADME, organism-based. Conditions: in vivo.
Data set [2] can be described thus: Unbound brain concentration in rat. It counts as ADME, tissue-based.
Data set [3] can be described thus: Drug metabolism in cynomolgus monkey cryopreserved hepatocytes assessed as metabolite M6 formation. It counts as ADME, cell-based, Macaca fascicularis, Hepatocyte.
The target of data set [4] is Voltage-gated inwardly rectifying potassium channel KCNH2 (Homo sapiens, UniProt Q12809). Nature of the data set: Inhibition of human ERG.
Sequence of Voltage-gated inwardly rectifying potassium channel KCNH2 (Q12809 whole entry): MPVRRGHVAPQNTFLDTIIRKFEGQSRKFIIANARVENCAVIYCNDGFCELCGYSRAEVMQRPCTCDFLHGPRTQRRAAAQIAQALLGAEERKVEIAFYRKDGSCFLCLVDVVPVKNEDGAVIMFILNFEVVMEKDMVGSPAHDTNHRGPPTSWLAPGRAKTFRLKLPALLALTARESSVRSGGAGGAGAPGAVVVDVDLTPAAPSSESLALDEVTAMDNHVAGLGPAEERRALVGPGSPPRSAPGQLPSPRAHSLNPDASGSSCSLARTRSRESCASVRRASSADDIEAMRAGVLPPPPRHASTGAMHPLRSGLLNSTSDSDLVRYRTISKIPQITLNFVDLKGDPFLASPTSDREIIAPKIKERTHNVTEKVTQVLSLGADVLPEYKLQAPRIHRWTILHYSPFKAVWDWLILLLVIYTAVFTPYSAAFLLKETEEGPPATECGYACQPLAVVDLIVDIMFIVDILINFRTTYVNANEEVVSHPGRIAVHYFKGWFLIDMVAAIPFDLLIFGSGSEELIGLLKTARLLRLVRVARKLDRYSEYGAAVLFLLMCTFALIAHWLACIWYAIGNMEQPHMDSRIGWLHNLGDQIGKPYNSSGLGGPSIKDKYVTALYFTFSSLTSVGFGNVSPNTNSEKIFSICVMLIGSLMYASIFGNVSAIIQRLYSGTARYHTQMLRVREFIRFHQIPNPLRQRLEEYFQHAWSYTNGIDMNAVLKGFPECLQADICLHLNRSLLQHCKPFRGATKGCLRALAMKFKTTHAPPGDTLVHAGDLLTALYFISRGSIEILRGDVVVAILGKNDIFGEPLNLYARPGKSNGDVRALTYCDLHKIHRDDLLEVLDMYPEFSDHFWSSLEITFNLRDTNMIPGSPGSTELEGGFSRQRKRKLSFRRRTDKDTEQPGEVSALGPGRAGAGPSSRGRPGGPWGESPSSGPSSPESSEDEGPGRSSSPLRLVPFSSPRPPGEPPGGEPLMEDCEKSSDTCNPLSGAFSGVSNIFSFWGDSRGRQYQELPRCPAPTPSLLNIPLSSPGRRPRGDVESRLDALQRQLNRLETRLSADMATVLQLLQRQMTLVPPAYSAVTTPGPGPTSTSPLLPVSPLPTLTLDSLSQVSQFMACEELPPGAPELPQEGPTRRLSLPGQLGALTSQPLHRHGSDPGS
Data set [5] deals with Muscarinic acetylcholine receptor M4 (Rattus norvegicus, UniProt P08485). Nature of the data set: Positive allosteric modulation of rat M4 receptor assessed as increase in acetylcholine-induced calcium mobilization. It counts as functional. In outline: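 M4 PAM concentration-response curves measured by calcium mobilization at the stated species' receptor. Potency reported as EC50/pEC50 and efficacy as % of acetylcholine maximum.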
Sequence of Muscarinic acetylcholine receptor M4 (Rattus norvegicus, UniProt P08485) (P08485 whole entry): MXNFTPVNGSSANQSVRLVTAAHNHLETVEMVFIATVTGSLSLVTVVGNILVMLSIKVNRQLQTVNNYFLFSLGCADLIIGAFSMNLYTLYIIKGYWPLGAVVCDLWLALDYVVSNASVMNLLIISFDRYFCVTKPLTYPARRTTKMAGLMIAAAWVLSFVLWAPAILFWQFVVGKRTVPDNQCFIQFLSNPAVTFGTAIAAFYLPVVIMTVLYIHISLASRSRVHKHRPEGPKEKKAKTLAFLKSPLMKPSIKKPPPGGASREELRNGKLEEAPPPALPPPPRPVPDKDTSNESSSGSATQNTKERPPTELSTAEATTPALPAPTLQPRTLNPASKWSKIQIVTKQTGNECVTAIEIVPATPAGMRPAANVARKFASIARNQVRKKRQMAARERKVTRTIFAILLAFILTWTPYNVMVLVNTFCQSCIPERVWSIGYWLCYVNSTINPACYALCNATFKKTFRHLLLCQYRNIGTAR
In general terms: Calcium assays in cells follow changes in intracellular calcium, usually with a dye or a luminescent sensor.

The target of data set [6] is T1, Muscarinic acetylcholine receptor M4 (Homo sapiens, UniProt P08173).
T1 sequence (P08173 whole entry): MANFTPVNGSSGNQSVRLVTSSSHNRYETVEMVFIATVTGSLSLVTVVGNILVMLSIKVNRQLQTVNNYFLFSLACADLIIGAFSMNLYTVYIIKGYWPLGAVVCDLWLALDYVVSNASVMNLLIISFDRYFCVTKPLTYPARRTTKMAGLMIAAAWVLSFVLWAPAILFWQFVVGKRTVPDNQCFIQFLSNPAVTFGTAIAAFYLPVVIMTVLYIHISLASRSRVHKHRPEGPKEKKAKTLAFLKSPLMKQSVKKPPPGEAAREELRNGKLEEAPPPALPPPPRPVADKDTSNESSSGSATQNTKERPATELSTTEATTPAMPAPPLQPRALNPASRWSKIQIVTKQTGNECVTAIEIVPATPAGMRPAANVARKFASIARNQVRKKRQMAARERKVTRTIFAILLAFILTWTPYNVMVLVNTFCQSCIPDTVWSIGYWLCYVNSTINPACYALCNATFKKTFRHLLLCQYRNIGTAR
The data set is described as follows: Positive allosteric modulation of human M4 receptor expressed in CHO cells coexpressing Gqi5 assessed as increase in acetylcholine-induced calcium mobilization. It counts as functional, cell-based. Conditions: read-out: EC50. In outline: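 Calcium mobilization in CHO cells expressing hM4 with Gqi5. Compound added in presence of a fixed EC20 concentration of acetylcholine. Values are means of three independent experiments, each run in triplicate.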

Data set [7] concerns the target Muscarinic acetylcholine receptor M3 (Homo sapiens, UniProt P20309). Nature of the data set: Activity at human M3 receptor.
For the next data set, the target named is Cytochrome P450 3A4 (Homo sapiens, UniProt P08684). The data set is described as follows: Inhibition of CYP3A4 (unknown origin). It counts as ADME.
Sequence of Cytochrome P450 3A4 (P08684 whole entry): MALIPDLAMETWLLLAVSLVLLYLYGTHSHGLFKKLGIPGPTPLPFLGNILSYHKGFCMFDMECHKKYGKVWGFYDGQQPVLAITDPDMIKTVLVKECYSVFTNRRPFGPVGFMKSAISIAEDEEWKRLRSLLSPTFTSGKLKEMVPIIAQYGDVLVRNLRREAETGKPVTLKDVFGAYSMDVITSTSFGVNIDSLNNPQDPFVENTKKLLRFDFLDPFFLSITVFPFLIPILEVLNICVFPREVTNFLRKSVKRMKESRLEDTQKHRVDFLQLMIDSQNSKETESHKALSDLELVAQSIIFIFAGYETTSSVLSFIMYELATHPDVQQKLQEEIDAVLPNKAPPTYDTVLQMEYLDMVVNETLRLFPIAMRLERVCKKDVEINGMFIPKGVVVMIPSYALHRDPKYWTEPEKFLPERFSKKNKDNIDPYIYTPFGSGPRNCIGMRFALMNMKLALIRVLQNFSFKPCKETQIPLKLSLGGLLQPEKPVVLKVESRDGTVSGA
Data set [8] in a line: Drug metabolism in human cryopreserved hepatocytes assessed as metabolite M2 formation. It counts as ADME, cell-based, Hepatocyte.
Data set [9] is described as follows: Drug metabolism in human cryopreserved hepatocytes assessed as metabolite M6 formation. It counts as ADME, cell-based, Hepatocyte.
Data set [10] in a line: Brain to plasma permeability coefficient, Kp of the compound in dog at 3 mg/kg, iv or po at 2 hrs post dose. It counts as ADME, organism-based, Canis lupus familiaris. In outline: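 Dog terminal study, with brain, plasma and CSF collected at 2.0 hr. Brain:plasma Kp, Kp,uu and Ccsf:Cplasma,u were derived.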
Data set [11] can be described thus: Drug metabolism in rat cryopreserved hepatocytes assessed as metabolite M6 formation. It counts as ADME, cell-based, Hepatocyte.
The subject of the next data set is Salmonella typhimurium. The data set is described as follows: Mutagenicity in Salmonella typhimurium TA100 in presence of S9 fraction by mini-Ames test. Conditions: salmonella enterica subsp. enterica serovar typhimurium. It counts as toxicity. The method, boiled down: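 Mini-Ames mutagenicity assay in Salmonella typhimurium strains TA98 and TA100, run with and without S9 metabolic activation.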
In general terms: In the Ames test, an excess of revertant colonies over the control signals mutagenicity.

A short description of data set [12]: Drug metabolism in cynomolgus monkey cryopreserved hepatocytes assessed as metabolite M7 formation. It counts as ADME, cell-based, Macaca fascicularis, Hepatocyte.
Data set [13] addresses Muscarinic acetylcholine receptor M5 (Homo sapiens, UniProt P08912). The data set is described as follows: Activity at human M5 receptor.

Structures are written as SMILES.

Sequence of Muscarinic acetylcholine receptor M3 (P20309 whole entry): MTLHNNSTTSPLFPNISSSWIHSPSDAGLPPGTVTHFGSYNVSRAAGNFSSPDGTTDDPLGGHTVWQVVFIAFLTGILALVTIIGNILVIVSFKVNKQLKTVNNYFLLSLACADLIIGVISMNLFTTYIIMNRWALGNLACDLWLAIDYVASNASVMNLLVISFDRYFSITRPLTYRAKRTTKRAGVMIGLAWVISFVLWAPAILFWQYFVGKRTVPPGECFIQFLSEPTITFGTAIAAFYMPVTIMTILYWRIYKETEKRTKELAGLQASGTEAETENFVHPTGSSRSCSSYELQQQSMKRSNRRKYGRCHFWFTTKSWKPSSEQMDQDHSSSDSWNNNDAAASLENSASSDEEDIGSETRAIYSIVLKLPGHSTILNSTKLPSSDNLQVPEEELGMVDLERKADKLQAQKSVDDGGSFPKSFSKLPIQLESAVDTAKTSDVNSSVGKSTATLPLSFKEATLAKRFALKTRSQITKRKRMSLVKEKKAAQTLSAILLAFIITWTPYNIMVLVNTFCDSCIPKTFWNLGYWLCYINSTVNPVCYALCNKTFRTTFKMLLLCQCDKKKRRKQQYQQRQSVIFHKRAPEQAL
Sequence of Muscarinic acetylcholine receptor M5 (P08912 whole entry): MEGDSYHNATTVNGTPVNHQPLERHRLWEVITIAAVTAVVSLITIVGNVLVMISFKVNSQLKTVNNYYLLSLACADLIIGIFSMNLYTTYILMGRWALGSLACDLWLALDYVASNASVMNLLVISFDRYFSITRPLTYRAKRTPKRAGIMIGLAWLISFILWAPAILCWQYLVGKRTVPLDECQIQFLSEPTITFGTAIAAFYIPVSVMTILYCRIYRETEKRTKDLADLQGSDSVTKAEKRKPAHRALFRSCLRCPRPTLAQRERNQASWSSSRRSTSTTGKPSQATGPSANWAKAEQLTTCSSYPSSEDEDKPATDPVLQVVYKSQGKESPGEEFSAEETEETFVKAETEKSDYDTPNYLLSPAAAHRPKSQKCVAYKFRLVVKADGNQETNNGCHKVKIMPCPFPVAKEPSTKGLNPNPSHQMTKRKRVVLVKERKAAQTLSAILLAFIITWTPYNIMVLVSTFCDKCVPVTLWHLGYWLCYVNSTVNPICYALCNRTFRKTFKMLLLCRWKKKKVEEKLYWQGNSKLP

Take `Cc1nnc2sc(C(=O)NCc3ccc(-c4cccnc4F)cc3)c(N)c2c1C`: the solubility (usually how much of the substance goes into solution per volume) in data set [1] is below 0.5 µM. The “beta t1/2” value in the data set with Rattus norvegicus stood at 2.7 h. Besides, in data set [2], the fraction unbound – broadly, the share of the substance not bound to proteins or other matrix – is 0.02. Also, the Drug metabolism result in [3], in data set [8], in data set [9], in data set [11] and in data set [12] was “Metabolite_Detected” in each case. Further, the IC50 (as a rule, the concentration at which inhibition is half-maximal) in [4] is above 33 µM; on Cytochrome P450 3A4, above 30 µM. For the same molecule, the EC50 is 13.5 nM in data set [5] (read-out: EC50); 11.7 nM in data set [5] (read-out: pEC50 (converted)); 91 nM in data set [6]; above 30 µM in data set [7]; above 30 µM in data set [13]. The Kp (commonly tissue or fluid exposure divided by exposure in the circulation) in data set [10] was 0.74. In the data set with Salmonella typhimurium, the Activity result is listed as “Non-Toxic”.
